Measured values from the RNAGym collection of RNA variant scans (doi:10.1038/nmeth.2970).

B1: NELF-E aptamer (parent)
chain: CCCAACGACUGCCGAGCGAGAUUACGCUUGAGCGCCCCACUGAGGAUGCCCACGGGCGAUUGGGGCACGG

Variants of: B1
Assay: HiTS-RAP
Settings: with NELF-E (Drosophila)
Outline: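 Aptamer DNA templates carrying a T7 promoter and ter site were sequenced on an Illumina GAIIx flowcell, then transcribed in situ by T7 RNA polymerase and halted by GST-Tus (30 minutes, 37°C). Clusters were imaged after 30-minute room-temperature equilibration with NELF-E-mOrange at 0.064 to 1000 nM in HEPES binding buffer, and only the first binding curve was used. Intensities were normalised to sequencing intensity and averaged per sequence. Kd came from weighted Hill fits, keeping fits with variance below 1,000,000.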

In order of rising Kd:
1. CCCAACGACUUCCGAGCGAGAUUACGCUUGAGCGCCCCACUGAGGAUGCCCAUGGGCGAUUGGGGCACGG  3.96 nM
2. CCCAACGACUUUCGAGCGAGAUUACGCUUGAGCGCCCCACUGAGGAUGCCCACGGGCGAUUGGGGCACGG  4.76 nM
3. CCCAACGACUUCCGAGCGAGAUUACGUUUGAGCGCCCCACUGAGGAUGCCCACGGGCGAUUGGGGCACGG  4.86 nM
4. CCCAACGACUACUGAGCGAGAUUACGCUUGAGCGCCCCACUGAGGAUGCCCACGGGCGAUUGGGGCACGG  5.33 nM
5. CCCAACGACUUCCGAGCGAGAUUUCGCUUGAGCGCCCCACUGAGGAUGCCCACGGGCGAUUGGGGCACGG  5.45 nM
6. CCCAACGACUUCCGAGCGAGAUUACGCUUGAGCGCCCCACUGAGGAUGCCCACGGGCGAUUGGGACACGG  5.5 nM
7. CCCAACGACUCGCGAGCGAGAUUACGCUUGAGCGCCCCACUGAGGAUGCCCACGGGCGAUUGGGGCACGG  5.71 nM
8. CCCAACGACUUGCGAGCGAGAUUACGCUUGAGCGCCCCACUGAGGAUGCCCACGGGCGAUUGGGGCACGG  5.8 nM
9. CCCAACGACUUCCGAGCGAGAUUGCGCUUGAGCGCCCCACUGAGGAUGCCCACGGGCGAUUGGGGCACGG  5.82 nM
10. CCCAACGACUACCGAGCGAGAGUACGCUUGAGCGCCCCACUGAGGAUGCCCACGGGCGAUUGGGGCACGG  6.03 nM
11. CCCAACGACUUCCGAGCGGGAUUACGCUUGAGCGCCCCACUGAGGAUGCCCACGGGCGAUUGGGGCACGG  6.05 nM
12. CCCAACGACUUCCGAGCGAGAUUACGCUUGUGCGCCCCACUGAGGAUGCCCACGGGCGAUUGGGGCACGG  6.12 nM
13. CCCAACGACUUCCGAGCGAGAUUACGCUUGAGCGCCCCACUGAGGAUGCCCACGGGUGAUUGGGGCACGG  6.12 nM
14. CCCAACGACUACGGAGCGAGAUUACGCUUGAGCGCCCCACUGAGGAUGCCCACGGGCGAUUGGGGCACGG  6.15 nM
15. CCCAACGACUUCCGAGCGAGAUUACGCUUGAACGCCCCACUGAGGAUGCCCACGGGCGAUUGGGGCACGG  6.15 nM
16. CCCAACGACUUCCGAGCGAGAUGACGCUUGAGCGCCCCACUGAGGAUGCCCACGGGCGAUUGGGGCACGG  6.33 nM
17. CCCAACGACUACCAAGCGAGAUUACGCUUGAGCGCCCCACUGAGGAUGCCCACGGGCGAUUGGGGCACGG  6.34 nM
18. CCCAACGACUACCGAGCGAGAUUACGCUGGAGCGCCCCACUGAGGAUGCCCACGGGCGAUUGGGGCACGG  6.58 nM
19. CCCAACGACUACCGAUCGAGAUUACGCUUGAGCGCCCCACUGAGGAUGCCCACGGGCGAUUGGGGCACGG  6.64 nM
20. CCCAACGACUUCCGAGCGAGAUUACGCUUGAGCGCCCCACUGAGGAUGCCUACGGGCGAUUGGGGCACGG  6.67 nM
21. CCCAACGACUUCCUAGCGAGAUUACGCUUGAGCGCCCCACUGAGGAUGCCCACGGGCGAUUGGGGCACGG  6.82 nM
22. CCCAACGACUUCCAAGCGAGAUUACGCUUGAGCGCCCCACUGAGGAUGCCCACGGGCGAUUGGGGCACGG  6.87 nM
23. CCCAACGACUACCGAGCGAGAUUACGCUUGAGCGCCCCACUGAGGAUGCCCACGGGCGAUUGGGGCUCGG  6.87 nM
24. CCCAACGACUUCCGAGCGUGAUUACGCUUGAGCGCCCCACUGAGGAUGCCCACGGGCGAUUGGGGCACGG  7.3 nM
25. CCCAACGACUUCCGAGCGAGAUUACGCUUGGGCGCCCCACUGAGGAUGCCCACGGGCGAUUGGGGCACGG  7.38 nM
26. CCCAACGACUUCCGAGCGAGAUUACGCUUGAGCGCCCCACUGAGGAUGCCCACGGGCGAUUGGGUCACGG  7.6 nM
27. CCCAACGACUUCCGAGCGAGAUUACGCUUGAGCGCCUCACUGAGGAUGCCCACGGGCGAUUGGGGCACGG  7.71 nM
28. CCCAACGACUACCGAGCAAGAUUACGCUUGAGCGCCCCACUGAGGAUGCCCACGGGCGAUUGGGGCACGG  7.8 nM
29. CCCAACGACUUCCGAGCGAGAUUACGCUUGAGCGCCCCACUGAGGAUGCCCACGGGCGAUUGUGGCACGG  8.25 nM
30. CCCAACGACUACCGAGCGAUAUUACGCUUGAGCGCCCCACUGAGGAUGCCCACGGGCGAUUGGGGCACGG  8.59 nM
31. CCCAACGACUUCCGAGCGAGAUUACGCUUGAGCGCCCCACUGAGGAUGCCCACGGGCGAUUGGAGCACGG  9.29 nM
32. CCCAACGACUUCCGAGCGAGAUUACGCUUGAGCGCCCCACUGAGGAUGCCCACGGACGAUUGGGGCACGG  10.8 nM
33. CCCAACGACUUCCGAGCGAGAUUACGCUUGAGCGCCCCACUGAGGAUGCCCACGGGCGGUUGGGGCACGG  17.7 nM
34. CCCAACGACUUCCGAGCGAGAUUACGCUUGAGCGCCCCACUGAGGAUGCUCACGGGCGAUUGGGGCACGG  17.7 nM
35. CCCAACGACUUCCGAGCGAGAUUACGCUUGAGCGCCCCACUGAGGAUGCCCACGGGCGAUUGAGGCACGG  19.4 nM
36. CCCAACGACUUCCGAGCGAGAUUACGCUUGAGCGCCCCACUGAGGAUGCCCACGGGCGAUUAGGGCACGG  19.7 nM
37. CCCAACGACUUCCGAGCGAGAUUACGCUUGAGCGCCCCACUGGGGAUGCCCACGGGCGAUUGGGGCACGG  45.8 nM
38. CCCAACGACUUCCGAGCGAGAUUACGCUUGAGCGCCCCACUGAGGAUGCCCACGGGCGUUUGGGGCACGG  48.9 nM
39. CCCAACGACUUCCGAGCGAGAUUACGCUUGAGCGCCCCACUAAGGAUGCCCACGGGCGAUUGGGGCACGG  55.9 nM
